From ChEMBL document CHEMBL1122024, “Quantitative structure-inhibitory activity relationships of phenols and fatty acids for Bacillus subtilis spore germination” (J Med Chem, 1982)

Tests used:
Bacillus subtilis [1] = format: functional
physchem [2] = details: octanol/water
Bacillus subtilis [3] = assay: microbe, parasite or virus in culture; format: functional, organism-based; details: read-out: I50
physchem [4] = details: octanol/water, pH 7.2
physchem [5] = assay: physchem
Bacillus subtilis [6] = assay: Inhibitory activity on germination of Bacillus subtilis PCI219 spores was determined; No inhibition at 2.5e-3M; format: functional, organism-based
In short: (§1)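 Unheated B. subtilis PCI219 spores (about 2.2×10^8 cells per mL) were incubated with the test compound in 0.1 mM L-alanine germinant and 0.05 M phosphate buffer, pH 7.2, at 37 °C. Germination was followed as the decrease in absorbance at 650 nm. The rate was taken as the slope of the steepest linear portion and compared with an inhibitor-free control.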

[7] = Distribution coefficient (log D) was determined at pH 7.2
Bacillus subtilis [8] = tested on: Bacillus subtilis
Bacillus subtilis [9] = assay: Inhibitory activity on germination of Bacillus subtilis PCI219 spores was determined; No inhibition at 5e-2M; format: functional, organism-based
In short: as §1

Bacillus subtilis [10] = assay: Inhibitory activity on germination of Bacillus subtilis PCI219 spores was determined at 2 x 10E-4 M; format: functional
In short: as §1

Bacillus subtilis [11] = assay: Inhibitory activity on germination of Bacillus subtilis PCI219 spores was determined; No inhibition at 5*10e-2 M; format: functional, organism-based
In short: as §1

[12] = Dissociation constant was determined spectrophotometrically; Experiment 1; format: physicochemical

Compound | Log 1/I50 (Bacillus subtilis [1]) | logP (physchem [2]) | IC50 (Bacillus subtilis [3]) | logD (physchem [4]) | pKa (physchem [5]) | further results
CCc1ccc(O)cc1 | 2.8 1/M | 2.26 | 1600 µM | 2.26 | 10 | 
NC(Cc1ccc(O)cc1)C(=O)O (stereo not given) |  |  |  |  |  | I50 (Bacillus subtilis [6]): No inhibition
CC(C)Cc1ccc(O)cc1 | 3.52 1/M | 3.4 | 302 µM | 3.4 | 10.2 | 
CC(C)(C)c1ccccc1O | 4.46 1/M |  | 34.5 µM |  | 11.3 | 
O=Cc1ccccc1O | 2.42 1/M |  | 3780 µM |  | 8.3 | 
Cc1cc(C)c(O)c(C)c1 | 2.85 1/M | 2.86 | 1400 µM | 2.86 | 10.9 | 
CC(C)(C)c1ccc(O)cc1 |  |  | 302 µM |  |  | 
CC(C)c1ccc(O)cc1 | 3.17 1/M | 2.86 | 674 µM | 2.86 | 10.1 | 
CC(C)c1ccccc1O | 3.57 1/M | 2.88 | 268 µM | 2.88 | 10.4 | 
Oc1c(Cl)cc(Cl)cc1Cl |  |  | 130 µM |  |  | 
Oc1c(Cl)cc(Cl)c(Cl)c1Cl | 3.57 1/M | 4.1 | 269 µM | 2.59 | 5.7 | 
CCc1ccccc1O | 3.31 1/M | 2.47 | 493 µM | 2.47 | 10.2 | 
CC(C)Cc1ccccc1O | 3.62 1/M | 3.27 | 242 µM | 3.27 | 10.5 | 
Oc1ccc(Br)cc1 |  |  | 717 µM |  |  | 
Oc1ccc(-c2ccccc2)cc1 | 3.89 1/M | 3.2 | 129 µM | 3.2 | 9.5 | 
Oc1ccc(Cl)cc1Cl [2,4-DICHLOROPHENOL] | 3.62 1/M | 3.14 | 242 µM | 3.06 |  | 
Oc1ccccc1Cl [2-CHLOROPHENOL] | 3.25 1/M |  | 562 µM | 2.13 | 8.5 | 
Oc1ccccc1-c1ccccc1 [2-PHENYLPHENOL] | 3.55 1/M | 3.09 | 280 µM | 3.09 | 9.9 | 
Nc1cccc(O)c1 [3-AMINOPHENOL] | 1.35 1/M | 0.16 | 44700 µM | 0.16 | 9.9 | 
O=[N+]([O-])c1cccc(O)c1 [3-NITRO-PHENOL] | 3.05 1/M |  | 901 µM |  | 8.4 | logD [7]: 1.97
Nc1ccc(O)cc1 [4-AMINOPHENOL] |  |  |  |  | 10.3 | Log 1/I50 (Bacillus subtilis [8]): No inhibition; I50 (Bacillus subtilis [9]): No inhibition
O=Cc1ccc(O)cc1 [4-HYDROXYBENZALDEHYDE] | 1.7 1/M | 1.37 | 20000 µM | 1.22 | 7.6 | 
CCCCCCCCCC(=O)O [DECANOIC ACID] | 2.22 1/M | 3.92 | 6030 µM | 1.62 |  | 
CCCCCCCCCCCC(=O)O [DODECANOATE] | 2.7 1/M | 4.92 | 1980 µM | 2.62 | 4.9 | 
COc1ccccc1O [GUAIACOL] | 2.2 1/M | 1.33 | 6310 µM | 1.33 | 9.9 | 
CCCCCCC(=O)O [HEPTANOATE] | 0.82 1/M | 2.42 | 151000 µM | 0.12 | 4.9 | 
Oc1c(Cl)cc(Cl)c(Cl)c1Cc1c(O)c(Cl)cc(Cl)c1Cl [HEXACHLOROPHENE] | 3.7 1/M | 7.54 | 198 µM | 5.54 | 5 | 

Compound | Log 1/I50 (Bacillus subtilis [1]) | logP (physchem [2]) | IC50 (Bacillus subtilis [3]) | logD (physchem [4]) | pKa (physchem [5]) | further results
CCCCC/C=C\C/C=C\CCCCCCCC(=O)O [LINOLEIC ACID] |  |  |  |  |  | inhibition at 200 µM (Bacillus subtilis [10]): 34.6%
CC/C=C\C/C=C\C/C=C\CCCCCCCC(=O)O [LINOLENIC ACID] |  |  |  |  |  | inhibition at 200 µM (Bacillus subtilis [10]): 32%
Cc1cccc(O)c1 [METACRESOL] | 2.7 1/M | 1.97 | 2010 µM | 1.97 | 10.1 | 
COC(=O)c1ccccc1O [METHYL SALICYLATE] | 3 1/M | 2.46 | 1030 µM | 2.46 | 10.2 | 
COC(=O)c1ccc(O)cc1 [METHYLPARABEN] | 2.7 1/M |  | 2010 µM |  |  | 
CCCCCCCCCCCCCC(=O)O [MYRISTIC ACID] |  |  |  |  |  | inhibition at 200 µM (Bacillus subtilis [10]): 21%
O=[N+]([O-])c1ccccc1O [NITROPHENOLATE] | 2.5 1/M | 1.77 | 3150 µM | 1.47 | 7.2 | 
CCCCCCCCC(=O)O [NONANOATE] | 2.05 1/M | 3.42 | 8900 µM | 1.12 | 4.9 | 
CCCCCCCC(=O)O [OCTANOIC ACID] | 1.27 1/M | 2.92 | 53500 µM | 0.62 |  | 
CCCCCCCC/C=C\CCCCCCCC(=O)O [OLEIC ACID] |  |  |  |  |  | inhibition at 200 µM (Bacillus subtilis [10]): 30.2%
Cc1cc(O)cc(O)c1 [ORCINOL] | 1.77 1/M |  | 16800 µM |  | 9.3 | 
Cc1ccccc1O [ORTHOCRESOL] | 2.89 1/M | 1.98 | 1300 µM | 1.98 | 10.3 | 
O=[N+]([O-])c1ccc(O)cc1 [P-NITROPHENOL] | 2.17 1/M |  | 6830 µM | 1.61 | 7.1 | 
CCCCCCCCCCCCCCCC(=O)O [PALMITIC ACID] |  |  |  |  |  | inhibition at 200 µM (Bacillus subtilis [10]): 17.3%
O=C(O)c1ccc(O)cc1 [PARABEN] |  | 1.57 |  |  |  | I50 (Bacillus subtilis [11]): Not Active; pKa [12]: 9.4
Oc1ccc(Cl)cc1 [PARACHLOROPHENOL] | 3.1 1/M |  | 797 µM |  | 9.4 | 
Oc1c(Cl)c(Cl)c(Cl)c(Cl)c1Cl [PENTACHLOROPHENOL] | 3.46 1/M |  | 346 µM |  | 5 | 
Oc1ccccc1 [PHENOL] |  |  | 1500 µM |  |  | 
Nc1ccccc1O [QUESTIOMYCIN B] | 1.52 1/M | 0.57 | 29900 µM | 0.57 | 9.7 | 
Oc1cccc(O)c1 [RESORCINOL] | 2.42 1/M | 0.78 | 3830 µM | 0.78 | 9.4 | 
O=C(O)c1ccccc1O [SALICYLIC ACID] |  | 2.24 |  |  |  | I50 (Bacillus subtilis [11]): No inhibition
CCCCCCCCCCCCCCCCCC(=O)O [STEARIC ACID] |  |  |  |  |  | inhibition at 200 µM (Bacillus subtilis [10]): 14.2%
Cc1ccc(C(C)C)c(O)c1 [THYMOL] | 3.31 1/M |  | 494 µM |  | 10.7 | 
Oc1cc(Cl)c(Cl)cc1Cl [TRICLOFENOL] | 3.89 1/M | 3.72 | 128 µM | 3.31 |  | 
CCCCCCCCCCCCC(=O)O [TRIDECANOATE] | 3.12 1/M | 5.42 | 750 µM | 3.12 | 4.9 | 
CCCCCCCCCCC(=O)O [UNDECANOATE] | 2.35 1/M | 4.42 | 4470 µM | 2.12 | 4.9 | 
Cc1ccc(O)cc1 [p-CRESOL] | 2.44 1/M |  | 3640 µM | 1.94 |  | 
